Test results reported in ChEMBL document CHEMBL2311478, “Macrolactonolides: a novel class of anti-inflammatory compounds” (Bioorg Med Chem, 2013).
Active and inactive are the calls of the source. The calls are words filed in the database; no cut-off is given here.

Tests used:
[1] = target: T1, Glucocorticoid receptor (Homo sapiens, UniProt P04150); test: Binding affinity to glucocorticoid receptor (unknown origin) by fluorescence polarization competitive binding assay
T1 sequence (P04150 whole entry): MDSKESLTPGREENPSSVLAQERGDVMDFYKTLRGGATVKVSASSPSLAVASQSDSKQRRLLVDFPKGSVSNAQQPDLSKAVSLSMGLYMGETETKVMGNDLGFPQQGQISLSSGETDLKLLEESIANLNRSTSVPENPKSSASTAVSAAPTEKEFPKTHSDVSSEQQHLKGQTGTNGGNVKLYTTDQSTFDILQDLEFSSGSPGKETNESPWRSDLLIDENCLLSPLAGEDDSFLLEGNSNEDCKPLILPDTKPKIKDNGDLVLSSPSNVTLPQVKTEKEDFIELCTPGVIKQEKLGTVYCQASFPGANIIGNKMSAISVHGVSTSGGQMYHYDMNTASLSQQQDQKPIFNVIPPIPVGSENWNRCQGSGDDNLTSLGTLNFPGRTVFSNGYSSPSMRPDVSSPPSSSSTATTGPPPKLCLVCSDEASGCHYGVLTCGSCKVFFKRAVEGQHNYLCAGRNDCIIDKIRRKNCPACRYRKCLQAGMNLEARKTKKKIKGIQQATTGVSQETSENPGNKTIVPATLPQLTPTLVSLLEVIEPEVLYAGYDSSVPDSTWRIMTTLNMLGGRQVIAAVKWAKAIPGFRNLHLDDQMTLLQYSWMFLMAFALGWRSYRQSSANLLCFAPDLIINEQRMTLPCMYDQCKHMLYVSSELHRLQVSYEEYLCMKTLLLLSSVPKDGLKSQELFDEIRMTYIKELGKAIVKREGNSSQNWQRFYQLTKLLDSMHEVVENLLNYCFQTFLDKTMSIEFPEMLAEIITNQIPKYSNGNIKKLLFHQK

[2] = target: T1, Glucocorticoid receptor; test: Displacement of [3H]-dexamethasone human glucocorticoid receptor alpha expressed in 293 MSR cells after 60 mins by scintillation counting; type: cell-based
[3] = test system: Rattus norvegicus; test: Antiinflammatory activity against ovalbumin-induced airway allergic Brown-Norway rat model assessed as decrease of macrophages in bronchoalveolar lavage fluid at 11 mg/kg administered intranasally as dry powder measured on day 29 after ovalbumin challenge; type: functional, organism-based; parameters: dose 11 mg/kg; settings: Lung
[4] = test system: Rattus norvegicus; test: Antiinflammatory activity against ovalbumin-induced airway allergic Brown-Norway rat model assessed as decrease of neutrophils in bronchoalveolar lavage fluid at 11 mg/kg administered intranasally as dry powder measured on day 29 after ovalbumin challenge; type: functional, organism-based; parameters: dose 11 mg/kg
[5] = test system: Rattus norvegicus; test: Antiinflammatory activity against ovalbumin-induced airway allergic Brown-Norway rat model assessed as decrease of eosinophils in bronchoalveolar lavage fluid at 11 mg/kg administered intranasally as dry powder measured on day 29 after ovalbumin challenge (reference value: 53.1%); type: functional, Lung; parameters: scale not given: the % may be the effect or the level left
[6] = Drug uptake in mouse J774A1 cells assessed as compound retention at 10 uM after 3 hrs by LC-MS/MS method; type: ADME, cell-based; settings: j774.a1, 3 h
Procedure, shortened: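 J774A.1 cells were loaded with 10 µM compound for 3 h in DMEM/25 mM Hepes, then incubated 3 h in fresh medium. Cells were washed, lysed in 0.5% Triton X-100 and analysed by LC–MS/MS. Retention is the percentage of the initially accumulated amount remaining. Triplicates, mean ± SD from one representative experiment.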

[7] = Drug uptake in mouse J774A1 cells at 10 uM after 3 hrs by LC-MS/MS method; type: ADME, cell-based; settings: j774.a1, 3 h
Procedure, shortened: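 Uptake in J774A.1 macrophages seeded two days before at 2 × 10^5 cells/well. Cells were exposed to 10 µM compound for 3 h in DMEM/25 mM Hepes without supplements, washed with ice-cold PBS and lysed in 0.5% Triton X-100. Lysate was measured by LC–MS/MS, using a cell volume of 1.68 µL per 10^6 cells. Result is the I/E ratio, with E taken as 10 µM.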

SMILES	EC50 [1] [µM]	EC50 [2] [µM]	further results
CC[C@H]1OC(=O)[C@H](C)[C@@H](O[C@H]2C[C@@](C)(OC)[C@@H](O)[C@H](C)O2)[C@H](C)[C@@H](O[C@@H]2O[C@H](C)C[C@H](N(C)C)[C@H]2O)[C@](C)(O)C[C@@H](C)CN(CCCNC(=O)[C@@]2(O)[C@H](C)C[C@H]3[C@@H]4C[C@H](F)C5=CC(=O)C=C[C@]5(C)[C@@]4(Cl)[C@@H](O)C[C@@]32C)[C@H](C)[C@@H](O)[C@]1(C)O	1.5	3.81	
CC[C@H]1OC(=O)[C@H](C)[C@@H](O)[C@H](C)[C@@H](O[C@@H]2O[C@H](C)C[C@H](N(C)C)[C@H]2O)[C@](C)(O)C[C@@H](C)CN(CCCNC(=O)[C@@]2(O)[C@H](C)C[C@H]3[C@@H]4C[C@H](F)C5=CC(=O)C=C[C@]5(C)[C@@]4(Cl)[C@@H](O)C[C@@]32C)[C@H](C)[C@@H](O)[C@]1(C)O	0.35	1.68	
CC[C@H]1OC(=O)[C@H](C)[C@@H](O)[C@H](C)[C@@H](O[C@@H]2O[C@H](C)C[C@H](N(C)C)[C@H]2O)[C@](C)(O)C[C@@H](C)CN(CCCNC(=O)[C@@]2(O)[C@H](C)C[C@H]3[C@@H]4CCC5=CC(=O)CC[C@]5(C)[C@H]4[C@@H](O)C[C@@]32C)[C@H](C)[C@@H](O)[C@]1(C)O	6.2	> 25	
CC[C@H]1OC(=O)[C@H](C)[C@@H](O)[C@H](C)[C@@H](O[C@@H]2O[C@H](C)C[C@H](N(C)C)[C@H]2O)[C@](C)(O)C[C@@H](C)CN(CCCNC(=O)[C@@]2(O)[C@H](C)C[C@H]3[C@@H]4C[C@H](F)C5=CC(=O)C=C[C@]5(C)[C@H]4[C@@H](O)C[C@@]32C)[C@H](C)[C@@H](O)[C@]1(C)O	0.55	5.91	
CC[C@H]1OC(=O)[C@H](C)[C@@H](O[C@H]2C[C@@](C)(OC)[C@@H](O)[C@H](C)O2)[C@H](C)[C@@H](O[C@@H]2O[C@H](C)C[C@H](N(C)C)[C@H]2O)[C@](C)(O)C[C@@H](C)CN(CCCNC(=O)[C@@]2(O)[C@H](C)C[C@H]3[C@@H]4CCC5=CC(=O)C=C[C@]5(C)[C@@]4(F)[C@@H](O)C[C@@]32C)[C@H](C)[C@@H](O)[C@]1(C)O	2.09	23	
CC[C@H]1OC(=O)[C@H](C)[C@@H](O[C@H]2C[C@@](C)(OC)[C@@H](O)[C@H](C)O2)[C@H](C)[C@@H](O[C@@H]2O[C@H](C)C[C@H](N(C)C)[C@H]2O)[C@](C)(O)C[C@@H](C)CN(CCCNC(=O)[C@@]2(O)C(C)C[C@H]3[C@@H]4CCC5=CC(=O)C=C[C@]5(C)[C@@]4(Cl)[C@@H](O)C[C@@]32C)[C@H](C)[C@@H](O)[C@]1(C)O (single isomer, unassigned)	> 10	> 25	
CCC(=O)OCC(=O)[C@@]1(OC(=O)CC)[C@@H](C)C[C@H]2[C@@H]3CCC4=CC(=O)C=C[C@]4(C)[C@@]3(Cl)[C@@H](O)C[C@@]21C [BECLOMETHASONE DIPROPIONATE]			Activity [3]: inactive; Activity [4]: inactive; Activity [5]: 43%
CC[C@H]1OC(=O)[C@H](C)[C@@H](O)[C@H](C)[C@@H](O[C@@H]2O[C@H](C)C[C@H](N(C)C)[C@H]2O)[C@](C)(O)C[C@@H](C)CN(CCCNC(=O)[C@H]2[C@H](C)C[C@H]3[C@@H]4CCC5=CC(=O)C=C[C@]5(C)[C@@]4(F)[C@@H](O)C[C@@]32C)[C@H](C)[C@@H](O)[C@]1(C)O	2.81	> 25	
CC[C@H]1OC(=O)[C@H](C)[C@@H](O[C@H]2C[C@@](C)(OC)[C@@H](O)[C@H](C)O2)[C@H](C)[C@@H](O[C@@H]2O[C@H](C)C[C@H](N(C)C)[C@H]2O)[C@](C)(O)C[C@@H](C)CN(CCCNC(=O)[C@@]2(O)CC[C@H]3[C@@H]4CCC5=CC(=O)CC[C@]5(C)[C@H]4[C@@H](O)C[C@@]32C)[C@H](C)[C@@H](O)[C@]1(C)O	> 10	> 25	
CC[C@H]1OC(=O)[C@H](C)[C@@H](O[C@H]2C[C@@](C)(OC)[C@@H](O)[C@H](C)O2)[C@H](C)[C@@H](O[C@@H]2O[C@H](C)C[C@H](N(C)C)[C@H]2O)[C@](C)(O)C[C@@H](C)CN(CCCNC(=O)[C@H]2CC[C@H]3[C@@H]4CCC5=CC(=O)CC[C@]5(C)[C@H]4[C@@H](O)C[C@]23C)[C@H](C)[C@@H](O)[C@]1(C)O	> 10	> 25	
CC[C@H]1OC(=O)[C@H](C)[C@@H](O[C@H]2C[C@@](C)(OC)[C@@H](O)[C@H](C)O2)[C@H](C)[C@@H](O[C@@H]2O[C@H](C)C[C@H](N(C)C)[C@H]2O)[C@](C)(O)C[C@@H](C)CN(CCCNC(=O)[C@@]2(O)CC[C@H]3[C@@H]4CCC5=CC(=O)C=C[C@]5(C)[C@H]4[C@@H](O)C[C@@]32C)[C@H](C)[C@@H](O)[C@]1(C)O	> 10	> 25	
C[C@@H]1C[C@H]2[C@@H]3CCC4=CC(=O)C=C[C@]4(C)[C@@]3(F)[C@@H](O)C[C@]2(C)[C@H]1C(=O)CO [DESOXIMETASONE]			Drug uptake [6]: Not Active; Drug uptake [7]: Not Active
C[C@@H]1C[C@H]2[C@@H]3CCC4=CC(=O)C=C[C@]4(C)[C@@]3(F)[C@@H](O)C[C@]2(C)[C@@]1(O)C(=O)CO [DEXAMETHASONE]			Drug uptake [6]: Not Active; Drug uptake [7]: Not Active
CC[C@H]1OC(=O)[C@H](C)[C@@H](O[C@H]2C[C@@](C)(OC)[C@@H](O)[C@H](C)O2)[C@H](C)[C@@H](O[C@@H]2O[C@H](C)C[C@H](N(C)C)[C@H]2O)[C@](C)(O)C[C@@H](C)CN(CCCNC(=O)[C@@]2(O)[C@H](C)C[C@H]3[C@@H]4C[C@H](F)C5=CC(=O)C=C[C@]5(C)[C@@]4(F)[C@@H](O)C[C@@]32C)[C@H](C)[C@@H](O)[C@]1(C)O	0.91	> 25	
CC[C@H]1OC(=O)[C@H](C)[C@@H](O[C@H]2C[C@@](C)(OC)[C@@H](O)[C@H](C)O2)[C@H](C)[C@@H](O[C@@H]2O[C@H](C)C[C@H](N(C)C)[C@H]2O)[C@](C)(O)C[C@@H](C)CN(CCCNC(=O)[C@H]2[C@H](C)C[C@H]3[C@@H]4C[C@H](F)C5=CC(=O)C=C[C@]5(C)[C@@]4(F)[C@@H](O)C[C@@]32C)[C@H](C)[C@@H](O)[C@]1(C)O	0.09	0.53	
CC[C@H]1OC(=O)[C@H](C)[C@@H](O)[C@H](C)[C@@H](O[C@@H]2O[C@H](C)C[C@H](N(C)C)[C@H]2O)[C@](C)(O)C[C@@H](C)CN(CCCNC(=O)[C@@]2(O)[C@H](C)C[C@H]3[C@@H]4C[C@H](F)C5=CC(=O)C=C[C@]5(C)[C@@]4(F)[C@@H](O)C[C@@]32C)[C@H](C)[C@@H](O)[C@]1(C)O	0.69	3.36	
CC[C@H]1OC(=O)[C@H](C)[C@@H](O[C@H]2C[C@@](C)(OC)[C@@H](O)[C@H](C)O2)[C@H](C)[C@@H](O[C@@H]2O[C@H](C)C[C@H](N(C)C)[C@H]2O)[C@](C)(O)C[C@@H](C)CN(CCCNC(=O)[C@@]2(O)[C@H](C)C[C@H]3[C@@H]4C[C@H](F)C5=CC(=O)C=C[C@]5(C)[C@H]4[C@@H](O)C[C@@]32C)[C@H](C)[C@@H](O)[C@]1(C)O	1.44	> 25	
